These results are taken from ChEMBL document CHEMBL1133577, “Design and synthesis of piperazine-based matrix metalloproteinase inhibitors” (J Med Chem, 2000).

Experiment [1] addresses Matrix metalloproteinase-9 (Homo sapiens, UniProt P14780). The experiment can be described thus: In vitro inhibitory activity against matrix metalloprotease-9 (MMP-9).
A further experiment addresses Collagenase 3 (Homo sapiens, UniProt P45452). The experiment can be described thus: In vitro inhibitory activity against matrix metalloprotease-13 (MMP-13).
A further experiment concerns the target Stromelysin-1 (Homo sapiens, UniProt P08254). The experiment can be described thus: In vitro inhibitory activity against matrix metalloprotease-3 (MMP-3).
A further experiment concerns the target T1, Interstitial collagenase (Homo sapiens, UniProt P03956).
T1 sequence (P03956 whole entry): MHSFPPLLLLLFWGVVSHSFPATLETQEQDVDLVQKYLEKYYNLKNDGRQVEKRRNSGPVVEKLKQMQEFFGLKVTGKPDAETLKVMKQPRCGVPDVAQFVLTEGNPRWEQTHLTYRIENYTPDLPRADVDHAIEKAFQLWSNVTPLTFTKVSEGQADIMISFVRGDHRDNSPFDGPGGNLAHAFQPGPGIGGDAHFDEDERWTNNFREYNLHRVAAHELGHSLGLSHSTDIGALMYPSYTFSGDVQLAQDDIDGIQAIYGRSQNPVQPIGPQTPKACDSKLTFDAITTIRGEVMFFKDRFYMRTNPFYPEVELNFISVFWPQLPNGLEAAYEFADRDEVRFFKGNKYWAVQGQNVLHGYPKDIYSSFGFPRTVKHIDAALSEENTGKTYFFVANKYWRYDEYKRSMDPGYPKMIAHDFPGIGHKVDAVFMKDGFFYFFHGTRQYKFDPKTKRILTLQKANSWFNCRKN
Kind of experiment: In vitro inhibitory activity against matrix metalloprotease-1 (MMP-1).

The next experiment has as its target T2, Matrilysin (Homo sapiens, UniProt P09237).
T2 sequence (P09237 whole entry): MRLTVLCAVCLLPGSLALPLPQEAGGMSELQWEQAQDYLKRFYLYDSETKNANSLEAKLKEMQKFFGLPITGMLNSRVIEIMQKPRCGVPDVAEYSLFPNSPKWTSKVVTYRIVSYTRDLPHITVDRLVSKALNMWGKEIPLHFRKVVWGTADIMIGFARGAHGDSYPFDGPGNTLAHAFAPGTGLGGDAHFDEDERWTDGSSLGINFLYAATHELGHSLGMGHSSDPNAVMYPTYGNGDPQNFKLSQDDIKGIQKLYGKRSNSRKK
The experiment can be described thus: In vitro inhibitory activity against matrix metalloprotease-7 (MMP-7). Put shortly:
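MMP-7 supplied as active enzyme. It was incubated with 8 µM […] in 50 mM Tris-HCl pH 7.5, 10 mM CaCl2, 0.15 M NaCl, 0.05% Brij for 20-30 min at 37 °C with varying inhibitor. The reaction was quenched with 50 mM EDTA and fluorescence read at ex 328/em 393 nm. Activity is expressed as % of uninhibited control, triplicates; IC50 from 4-parameter logistic fit.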

pIC50: −log10 of the molar value.

The pIC50 is −log10 of the IC50, conventionally taken in molar units. A lower pIC50 goes with a large IC50.

Stromelysin-1, sequence (P08254 whole entry): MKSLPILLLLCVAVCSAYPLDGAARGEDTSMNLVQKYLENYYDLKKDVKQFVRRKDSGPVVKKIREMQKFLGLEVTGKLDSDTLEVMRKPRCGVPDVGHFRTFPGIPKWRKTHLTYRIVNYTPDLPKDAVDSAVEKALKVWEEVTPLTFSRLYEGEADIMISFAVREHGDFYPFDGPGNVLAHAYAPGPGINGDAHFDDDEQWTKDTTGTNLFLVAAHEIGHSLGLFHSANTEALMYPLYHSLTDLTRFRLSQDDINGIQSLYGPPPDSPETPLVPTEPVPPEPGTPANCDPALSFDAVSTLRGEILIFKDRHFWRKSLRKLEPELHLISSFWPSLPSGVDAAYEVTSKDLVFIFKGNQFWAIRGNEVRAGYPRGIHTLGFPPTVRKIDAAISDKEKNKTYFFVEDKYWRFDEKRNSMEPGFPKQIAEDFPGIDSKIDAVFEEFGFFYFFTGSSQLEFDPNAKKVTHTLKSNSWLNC
Matrix metalloproteinase-9, sequence (P14780 whole entry): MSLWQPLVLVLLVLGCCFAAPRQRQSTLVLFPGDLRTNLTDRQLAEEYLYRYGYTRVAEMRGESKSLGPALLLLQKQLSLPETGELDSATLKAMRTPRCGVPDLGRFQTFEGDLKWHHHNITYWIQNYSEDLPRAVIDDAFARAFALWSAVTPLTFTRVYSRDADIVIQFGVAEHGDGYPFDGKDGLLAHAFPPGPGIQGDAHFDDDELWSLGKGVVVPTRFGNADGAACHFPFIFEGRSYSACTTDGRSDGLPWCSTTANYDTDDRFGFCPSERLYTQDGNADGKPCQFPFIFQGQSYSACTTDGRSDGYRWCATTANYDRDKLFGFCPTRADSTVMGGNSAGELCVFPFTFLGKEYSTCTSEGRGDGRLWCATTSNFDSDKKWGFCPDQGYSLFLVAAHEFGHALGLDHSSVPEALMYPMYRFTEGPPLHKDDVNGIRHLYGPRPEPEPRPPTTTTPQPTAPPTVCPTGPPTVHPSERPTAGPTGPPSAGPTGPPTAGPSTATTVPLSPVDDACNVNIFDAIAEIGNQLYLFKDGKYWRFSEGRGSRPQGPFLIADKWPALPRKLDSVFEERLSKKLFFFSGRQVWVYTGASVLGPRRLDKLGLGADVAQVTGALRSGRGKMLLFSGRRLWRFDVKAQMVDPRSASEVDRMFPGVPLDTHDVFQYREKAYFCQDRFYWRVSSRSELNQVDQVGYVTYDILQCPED

As for `COc1ccc(S(=O)(=O)N2CCN(C(=O)[C@@H](O)C(C)C)CC2C(=O)NO)cc1` (stereo partly specified), the negative-log IC50 (pIC50) was 8.36 in experiment [1]; 9.00 at Collagenase 3; 7.22 on Stromelysin-1; 6.64 against Interstitial collagenase; 5.77 against Matrilysin.

Take `CCCCCCN(C)C(=O)N1CCN(S(=O)(=O)c2ccc(OC)cc2)C(C(=O)NO)C1` (stereo unspecified): the pIC50 in experiment [1] was 8.22; against Collagenase 3 it was 8.72; against Stromelysin-1 it was 8.37; against Interstitial collagenase, 7.15; at Matrilysin it was 5.49.

Take `CCCCCC(=O)N1CCN(S(=O)(=O)c2ccc(OC)cc2)C(C(=O)NO)C1` (stereo unspecified): the pIC50 was 7.41 at Stromelysin-1, 6.94 against Interstitial collagenase and 6.10 against Matrilysin.

Consider `COc1ccc(S(=O)(=O)N2CCN(C(=O)c3ccco3)CC2C(=O)NO)cc1` (stereo unspecified), for which the negative-log IC50 (pIC50) in experiment [1] was 8.80; against Collagenase 3, 8.60; against Stromelysin-1, 8.12; at Interstitial collagenase it was 7.60; on Matrilysin, 6.19.

On to `COc1ccc(S(=O)(=O)N2CCN(S(C)(=O)=O)CC2C(=O)NO)cc1` (stereo unspecified), for which the pIC50 was 9.22 in experiment [1]; 9.00 against Collagenase 3; 8.46 at Stromelysin-1; 8.10 at Interstitial collagenase; 6.32 against Matrilysin.

As to `COc1ccc(S(=O)(=O)N2CCN(Cc3ccccc3)CC2C(=O)NO)cc1` (stereo unspecified), the pIC50 in experiment [1] was 8.12; against Collagenase 3 it was 8.10; on Stromelysin-1, 7.12; on Interstitial collagenase, 6.49; against Matrilysin, 4.85.

Turning to `CCCCCCNC(=O)N1CCN(S(=O)(=O)c2ccc(OC)cc2)C(C(=O)NO)C1` (stereo unspecified), the negative-log IC50 (pIC50) in experiment [1] is 8.59; against Collagenase 3 it was 8.85; against Stromelysin-1, 7.55; at Interstitial collagenase it was 7.52; against Matrilysin it was 6.30.

As for `CCCCCCN(C)C(=O)N1CCN(S(=O)(=O)c2ccc(Br)cc2)C(C(=O)NO)C1` (stereo unspecified), the negative-log IC50 (pIC50) was 7.89 in experiment [1]; 8.35 against Collagenase 3; 6.76 on Stromelysin-1; 7.06 at Interstitial collagenase; 5.92 against Matrilysin.

Consider `COc1ccc(S(=O)(=O)N2CCN(S(=O)(=O)c3ccc(OC)cc3)C(C(=O)NO)C2)cc1` (stereo unspecified), for which the pIC50 in experiment [1] is 8.92; against Collagenase 3 it was 8.89; on Stromelysin-1, 7.89; at Interstitial collagenase it was 7.22; on Matrilysin, 5.72.

`COc1ccc(S(=O)(=O)N2CCNCC2C(=O)NO)cc1` (stereo unspecified) gave a pIC50 in experiment [1] of 8.16.

Take `COc1ccc(S(=O)(=O)N2CCN(C)CC2C(=O)NO)cc1` (stereo unspecified): the pIC50 is 7.60 in experiment [1], 7.68 on Collagenase 3, 6.57 against Stromelysin-1 and 5.00 at Matrilysin.

Take `COc1ccc(S(=O)(=O)N2CCN(C(=O)N3CCOCC3)CC2C(=O)NO)cc1` (stereo unspecified): the negative logarithm of the IC50 (pIC50) in experiment [1] was 8.08; against Collagenase 3 it was 7.27; against Stromelysin-1 it was 6.91; at Interstitial collagenase it was 6.64; on Matrilysin, 5.36.

On to `COc1ccc(S(=O)(=O)N2CCN(C(=O)c3ccc(-c4ccccc4)cc3)CC2C(=O)NO)cc1` (stereo unspecified), for which the negative logarithm of the IC50 (pIC50) against Collagenase 3 is 9.05; at Stromelysin-1 it was 7.64; against Interstitial collagenase, 7.37; at Matrilysin, 6.03.

Take `COCCN(CCOC)C(=O)N1CCN(S(=O)(=O)c2ccc(Br)cc2)C(C(=O)NO)C1` (stereo unspecified): the pIC50 in experiment [1] is 7.70; against Collagenase 3 it was 8.49; on Stromelysin-1, 6.41; against Interstitial collagenase, 7.31; on Matrilysin, 5.95.

`CCCN(CC1CC1)C(=O)N1CCN(S(=O)(=O)c2ccc(OC)cc2)C(C(=O)NO)C1` (stereo unspecified): the negative-log IC50 (pIC50) on Collagenase 3 was 8.96; against Stromelysin-1 it was 7.19; against Matrilysin, 5.68.

As for `COc1ccc(S(=O)(=O)N2CCN(C(=O)NCCc3ccccc3)CC2C(=O)NO)cc1` (stereo unspecified), the pIC50 in experiment [1] was 8.44; against Stromelysin-1, 7.57; against Interstitial collagenase it was 7.15; on Matrilysin it was 6.08.

In the case of `COc1ccc(S(=O)(=O)N2CCN(C(=O)N(C)Cc3ccccc3)CC2C(=O)NO)cc1` (stereo unspecified), the negative logarithm of the IC50 (pIC50) was 8.74 against Collagenase 3, 7.42 on Stromelysin-1 and 6.49 against Interstitial collagenase.

For `COc1ccc(S(=O)(=O)N2CCN(C(=S)NCc3ccccc3)CC2C(=O)NO)cc1` (stereo unspecified), the pIC50 in experiment [1] was 8.18; against Stromelysin-1 it was 7.39; against Interstitial collagenase it was 7.17; on Matrilysin it was 6.40.

On to `COc1ccc(S(=O)(=O)N2CCN(C(=O)NCc3ccccc3)CC2C(=O)NO)cc1` (stereo unspecified), for which the pIC50 in experiment [1] is 8.42; against Collagenase 3, 8.62; against Stromelysin-1, 7.77; against Interstitial collagenase, 7.00; on Matrilysin, 6.38.

As to `COc1ccc(S(=O)(=O)N2CCN(C(=O)OCc3ccccc3)CC2C(=O)NO)cc1` (stereo unspecified), the negative logarithm of the IC50 (pIC50) in experiment [1] is 8.72; against Collagenase 3, 8.89; on Interstitial collagenase, 7.62; at Matrilysin it was 6.63.

Take `COc1ccc(S(=O)(=O)N2CCN(C(C)=O)CC2C(=O)NO)cc1` (stereo unspecified): the negative-log IC50 (pIC50) in experiment [1] was 8.74; on Collagenase 3, 9.00; against Stromelysin-1 it was 7.74; against Interstitial collagenase it was 7.14; against Matrilysin, 6.09.

For `COc1ccc(S(=O)(=O)N2CCN(C(=O)COc3ccccc3)CC2C(=O)NO)cc1` (stereo unspecified), the pIC50 in experiment [1] is 8.52; at Stromelysin-1 it was 8.02; on Interstitial collagenase, 7.04; against Matrilysin, 6.04.

As for `COc1ccc(S(=O)(=O)N2CCN(C(=O)N3CCN(C)CC3)CC2C(=O)NO)cc1` (stereo unspecified), the pIC50 in experiment [1] was 8.30; on Collagenase 3, 8.39; against Stromelysin-1, 6.94; on Interstitial collagenase, 6.45; on Matrilysin it was 5.57.

Take `COc1ccc(S(=O)(=O)N2CCN(C(=O)N3CCCCCC3)CC2C(=O)NO)cc1` (stereo unspecified): the pIC50 against Collagenase 3 is 8.54; against Stromelysin-1, 7.27; against Interstitial collagenase, 6.80; against Matrilysin, 5.57.

With `COc1ccc(S(=O)(=O)N2CCN(C(=O)OC(C)(C)C)CC2C(=O)NO)cc1` (stereo unspecified), the pIC50 in experiment [1] was 8.64; at Stromelysin-1, 7.22; against Interstitial collagenase it was 7.09; against Matrilysin, 5.84.

With `COc1ccc(S(=O)(=O)N2CCN(C(=O)C3CCCCC3)CC2C(=O)NO)cc1` (stereo unspecified), the pIC50 in experiment [1] is 8.74; against Collagenase 3, 8.82; against Stromelysin-1 it was 7.57; against Interstitial collagenase, 6.66; against Matrilysin it was 5.66.

Consider `COc1ccc(S(=O)(=O)N2CCN(C(=O)Nc3cccc(OC)c3)CC2C(=O)NO)cc1` (stereo unspecified), for which the pIC50 is 8.39 in experiment [1]; 8.55 against Collagenase 3; 7.89 at Stromelysin-1; 7.10 against Interstitial collagenase; 5.96 against Matrilysin.

Take `COc1ccc(S(=O)(=O)N2CCN(C(=O)c3c(-c4ccccc4)noc3C)CC2C(=O)NO)cc1` (stereo unspecified): the pIC50 in experiment [1] was 7.66; on Collagenase 3, 7.57; at Stromelysin-1, 6.39; against Interstitial collagenase, 5.88; at Matrilysin, 4.66.

On to `COc1ccc(S(=O)(=O)N2CCN(C(=O)c3ccccc3)CC2C(=O)NO)cc1` (stereo unspecified), for which the pIC50 was 7.18 at Stromelysin-1, 7.09 against Interstitial collagenase and 5.82 against Matrilysin.

Take `COc1ccc(S(=O)(=O)N2CCN(c3nc(-c4ccccc4)cs3)CC2C(=O)NO)cc1` (stereo unspecified): the pIC50 in experiment [1] is 7.55; against Stromelysin-1, 7.96; against Interstitial collagenase, 6.49; at Matrilysin, 5.48.

Turning to `COc1ccc(S(=O)(=O)N2CCN(C(=O)c3ccno3)CC2C(=O)NO)cc1` (stereo unspecified), the figures for the pIC50 at Stromelysin-1 and against Interstitial collagenase were 6.83 and 7.21, respectively.
